Results: ChEMBL document CHEMBL4689842, “EUbOPEN Chemogenomics Library wave 1” (2021)
Where “and” joins values, the source holds several entries; their conditions need not be identical. Identical values can stand only once.

Test system: Fibroblast
Test: Multiplex assay against human fibroblast
Assay type: toxicity, cell-based
Method in brief: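 Compound was added to live cells that had been stained at seeding with Hoechst33342, BioTracker Green Microtubule Cytoskeleton Dye, MitoTracker Red and Annexin V Alexa Fluor 680, and imaging followed on a CQ1 microscope at 37°C and 5% CO2. CellPathfinder machine-learning gating divided cells into Hoechst high-intensity objects or normal cells, normal cells into healthy, pyknosed or fragmented nuclei, and pyknosed cells into mitotic or apoptotic. Tubulin, mitochondrial-mass and membrane-permeability phenotypes are per cents of healthy-nucleus cells.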

[1] = 12 h, 1 µM, compound concentration 1 uM, replicate 1
[2] = 12 h, 1 µM, compound concentration 1 uM, replicate 2
[3] = 12 h, 10 µM, compound concentration 10 uM, replicate 1
[4] = 12 h, 10 µM, compound concentration 10 uM, replicate 2
[5] = 24 h, 1 µM, compound concentration 1 uM, replicate 1
[6] = 24 h, 1 µM, compound concentration 1 uM, replicate 2
[7] = 24 h, 10 µM, compound concentration 10 uM, replicate 1
[8] = 24 h, 10 µM, compound concentration 10 uM, replicate 2
[9] = 48 h, 1 µM, compound concentration 1 uM, replicate 1
[10] = 48 h, 1 µM, compound concentration 1 uM, replicate 2
[11] = 48 h, 10 µM, compound concentration 10 uM, replicate 1
[12] = 48 h, 10 µM, compound concentration 10 uM, replicate 2

CC[C@H](C)C(=O)O[C@H]1C[C@@H](C)C=C2C=C[C@H](C)[C@H](CC[C@@H]3C[C@@H](O)CC(=O)O3)[C@H]21 [LOVASTATIN]
Population Apoptotic (%) [1]: 63%
Population Fragmented Nuclei (%) [1]: 33%
Population Healthy Nuclei (%) [1]: 35%
Population Hoechst High Intensity Objects (%) [1]: 13%
Population Membrane Permeable-Phenotype (%) [1]: 23%
Population Mitochondria Different-Phenotype (%) [1]: 14%
Population Mitotic Cells (%) [1]: 36%
Population Normal (%) [1]: 86%
Population Pyknosed Nuclei (%) [1]: 31%
Population Tubulin-Different-Phenotype (%) [1]: 42%
Total Cell Count [1]: 69
Population Apoptotic (%) [2]: 25%
Population Fragmented Nuclei (%) [2]: 22%
Population Healthy Nuclei (%) [2]: 68%
Population Hoechst High Intensity Objects (%) [2]: 11%
Population Membrane Permeable-Phenotype (%) [2]: 3%
Population Mitochondria Different-Phenotype (%) [2]: 6%
Population Mitotic Cells (%) [2]: 75%
Population Normal (%) [2]: 88%
Population Pyknosed Nuclei (%) [2]: 8%
Population Tubulin-Different-Phenotype (%) [2]: 3%
Total Cell Count [2]: 87
Population Apoptotic (%) [3]: 50%
Population Fragmented Nuclei (%) [3]: 33%
Population Healthy Nuclei (%) [3]: 45%
Population Hoechst High Intensity Objects (%) [3]: 13%
Population Membrane Permeable-Phenotype (%) [3]: 22%
Population Mitochondria Different-Phenotype (%) [3]: 13%
Population Mitotic Cells (%) [3]: 50%
Population Normal (%) [3]: 86%
Population Pyknosed Nuclei (%) [3]: 22%
Population Tubulin-Different-Phenotype (%) [3]: 42%
Total Cell Count [3]: 115
Population Apoptotic (%) [4]: 100%
Population Fragmented Nuclei (%) [4]: 4%
Population Healthy Nuclei (%) [4]: 90%
Population Hoechst High Intensity Objects (%) [4]: 8%
Population Membrane Permeable-Phenotype (%) [4]: 10%
Population Mitochondria Different-Phenotype (%) [4]: 12%
Population Mitotic Cells (%) [4]: 0%
Population Normal (%) [4]: 91%
Population Pyknosed Nuclei (%) [4]: 4%
Population Tubulin-Different-Phenotype (%) [4]: 20%
Total Cell Count [4]: 54
Population Apoptotic (%) [5]: 44%
Population Fragmented Nuclei (%) [5]: 36%
Population Healthy Nuclei (%) [5]: 47%
Population Hoechst High Intensity Objects (%) [5]: 11%
Population Membrane Permeable-Phenotype (%) [5]: 11%
Population Mitochondria Different-Phenotype (%) [5]: 15%
Population Mitotic Cells (%) [5]: 55%
Population Normal (%) [5]: 88%
Population Pyknosed Nuclei (%) [5]: 16%
Population Tubulin-Different-Phenotype (%) [5]: 38%
Total Cell Count [5]: 62
Population Apoptotic (%) [6]: 40%
Population Fragmented Nuclei (%) [6]: 22%
Population Healthy Nuclei (%) [6]: 70%
Population Hoechst High Intensity Objects (%) [6]: 9%
Population Membrane Permeable-Phenotype (%) [6]: 0%
Population Mitochondria Different-Phenotype (%) [6]: 4%
Population Mitotic Cells (%) [6]: 60%
Population Normal (%) [6]: 90%
Population Pyknosed Nuclei (%) [6]: 7%
Population Tubulin-Different-Phenotype (%) [6]: 4%
Total Cell Count [6]: 93
Population Apoptotic (%) [7]: 43%
Population Fragmented Nuclei (%) [7]: 26%
Population Healthy Nuclei (%) [7]: 48%
Population Hoechst High Intensity Objects (%) [7]: 14%
Population Membrane Permeable-Phenotype (%) [7]: 19%
Population Mitochondria Different-Phenotype (%) [7]: 10%
Population Mitotic Cells (%) [7]: 56%
Population Normal (%) [7]: 85%
Population Pyknosed Nuclei (%) [7]: 24%
Population Tubulin-Different-Phenotype (%) [7]: 28%
Total Cell Count [7]: 110
Population Apoptotic (%) [8]: 28%
Population Fragmented Nuclei (%) [8]: 8%
Population Healthy Nuclei (%) [8]: 79%
Population Hoechst High Intensity Objects (%) [8]: 7%
Population Membrane Permeable-Phenotype (%) [8]: 8%
Population Mitochondria Different-Phenotype (%) [8]: 4%
Population Mitotic Cells (%) [8]: 71%
Population Normal (%) [8]: 92%
Population Pyknosed Nuclei (%) [8]: 11%
Population Tubulin-Different-Phenotype (%) [8]: 23%
Total Cell Count [8]: 74
Population Apoptotic (%) [9]: 66%
Population Fragmented Nuclei (%) [9]: 55%
Population Healthy Nuclei (%) [9]: 39%
Population Hoechst High Intensity Objects (%) [9]: 9%
Population Membrane Permeable-Phenotype (%) [9]: 26%
Population Mitochondria Different-Phenotype (%) [9]: 0%
Population Mitotic Cells (%) [9]: 33%
Population Normal (%) [9]: 90%
Population Pyknosed Nuclei (%) [9]: 5%
Population Tubulin-Different-Phenotype (%) [9]: 39%
Total Cell Count [9]: 64
Population Apoptotic (%) [10]: 33%
Population Fragmented Nuclei (%) [10]: 17%
Population Healthy Nuclei (%) [10]: 73%
Population Hoechst High Intensity Objects (%) [10]: 7%
Population Membrane Permeable-Phenotype (%) [10]: 23%
Population Mitochondria Different-Phenotype (%) [10]: 6%
Population Mitotic Cells (%) [10]: 66%
Population Normal (%) [10]: 92%
Population Pyknosed Nuclei (%) [10]: 9%
Population Tubulin-Different-Phenotype (%) [10]: 23%
Total Cell Count [10]: 69
Population Apoptotic (%) [11]: 71%
Population Fragmented Nuclei (%) [11]: 58%
Population Healthy Nuclei (%) [11]: 33%
Population Hoechst High Intensity Objects (%) [11]: 20%
Population Membrane Permeable-Phenotype (%) [11]: 19%
Population Mitochondria Different-Phenotype (%) [11]: 3%
Population Mitotic Cells (%) [11]: 28%
Population Normal (%) [11]: 80%
Population Pyknosed Nuclei (%) [11]: 7%
Population Tubulin-Different-Phenotype (%) [11]: 29%
Total Cell Count [11]: 115
Population Fragmented Nuclei (%) [12]: 37%
Population Healthy Nuclei (%) [12]: 52%
Population Hoechst High Intensity Objects (%) [12]: 15%
Population Membrane Permeable-Phenotype (%) [12]: 14%
Population Mitochondria Different-Phenotype (%) [12]: 2%
Population Normal (%) [12]: 84%
Population Pyknosed Nuclei (%) [12]: 10%
Population Tubulin-Different-Phenotype (%) [12]: 34%
Total Cell Count [12]: 79

Cn1cc(C2=C(c3cn(C4CCN(Cc5ccccn5)CC4)c4ccccc34)C(=O)NC2=O)c2ccccc21 [ENZASTAURIN]
Population Apoptotic (%) [1]: 79% and 42%
Population Fragmented Nuclei (%) [1]: 34% and 40%
Population Healthy Nuclei (%) [1]: 49% and 35%
Population Membrane Permeable-Phenotype (%) [1]: 8% and 7%
Population Mitotic Cells (%) [1]: 20% and 57%
Population Normal (%) [1]: 84% and 33%
Population Pyknosed Nuclei (%) [1]: 15% and 23%
Total Cell Count [1]: 220 and 479
Population Apoptotic (%) [2]: 66% and 55%
Population Fragmented Nuclei (%) [2]: 70% and 45%
Population Healthy Nuclei (%) [2]: 19% and 34%
Population Hoechst High Intensity Objects (%) [2]: 30% and 51%
Population Membrane Permeable-Phenotype (%) [2]: 16% and 0%
Population Mitochondria Different-Phenotype (%) [2]: 25% and 60%
Population Mitotic Cells (%) [2]: 33% and 44%
Population Normal (%) [2]: 69% and 48%
Population Pyknosed Nuclei (%) [2]: 9% and 20%
Total Cell Count [2]: 88 and 91
Population Apoptotic (%) [5]: 64% and 73%
Population Fragmented Nuclei (%) [5]: 47% and 27%
Population Healthy Nuclei (%) [5]: 23% and 58%
Population Membrane Permeable-Phenotype (%) [5]: 6% and 3%
Population Mitotic Cells (%) [5]: 35% and 26%
Population Normal (%) [5]: 28% and 83%
Population Pyknosed Nuclei (%) [5]: 28% and 13%
Total Cell Count [5]: 427 and 225
Population Apoptotic (%) [6]: 33% and 90%
Population Fragmented Nuclei (%) [6]: 67% and 50%
Population Healthy Nuclei (%) [6]: 26% and 19%
Population Hoechst High Intensity Objects (%) [6]: 34% and 50%
Population Membrane Permeable-Phenotype (%) [6]: 7% and 14%
Population Normal (%) [6]: 65% and 49%
Total Cell Count [6]: 75 and 73
